{"data": "Experimental data from different studies", "sample": "plasma", "route": "intravenous", "note": "Compare with care: the assays were run in different laboratories."}
{"Compound": "CCCC[C@@H]1NC(=O)[C@H](Cc2ccc(O)cc2)NC(=O)[C@@H]2CCCN2C(=O)[C@H](CC(=O)O)NC(=O)[C@H](C)NC(=O)[C@H](Cc2ccccc2)NC(=O)[C@@H]2CSCCC(=O)N3CN(CN(C3)C(=O)CCSC[C@@H](C(=O)N[C@@H](C)C(N)=O)NC1=O)C(=O)CCSC[C@H](NC(C)=O)C(=O)N[C@@H](CC(C)(C)C)C(=O)N1CCC[C@H]1C(=O)N[C@@H](CCC(=O)O)C(=O)N[C@H](CCCCNC(=O)CCc1cn(CCOCCOCCOCCOCCOCCOCCOCCOCCOCCOCCNC(=O)c3cc(C(=O)NCCOCCOCCOCCOCCOCCOCCOCCOCCOCCOCCn4cc(CCC(=O)NCCCC[C@H]5NC(=O)[C@H](CCC(=O)O)NC(=O)[C@@H]6CCCN6C(=O)[C@H](CC(C)(C)C)NC(=O)[C@@H](NC(C)=O)CSCCC(=O)N6CN7CN(C6)C(=O)CCSC[C@H](NC(=O)[C@H](Cc6ccc(O)cc6)NC(=O)[C@@H]6CCCN6C5=O)C(=O)N[C@@H](Cc5ccccc5)C(=O)N[C@@H](C)C(=O)N[C@@H](CC(=O)O)C(=O)N5CCC[C@H]5C(=O)N[C@@H](Cc5ccc(O)cc5)C(=O)N[C@@H](CCCC)C(=O)N[C@H](C(=O)N[C@@H](C)C(N)=O)CSCCC7=O)nn4)cc(C(=O)NCCOCCOCCOCCOCCOCCOCCOCCOCCOCCOCCn4cc(CCC(=O)N[C@H]5CSCCC(=O)N6CN7CN(C6)C(=O)CCSC[C@H](NC(=O)[C@@H](CC(=O)O)NC(=O)[C@H](Cc6cccc8ccccc68)NC(=O)[C@@H]6CCCN6C5=O)C(=O)N[C@@H](CCSC)C(=O)N[C@@H](CCCCNC(=N)N)C(=O)N[C@@H](CC(=O)O)C(=O)N[C@@H](Cc5c[nH]c6ccccc56)C(=O)N[C@@H](CO)C(=O)N[C@@H]([C@@H](C)O)C(=O)N5CCC[C@H]5C(=O)N5C[C@H](O)C[C@H]5C(=O)N[C@@H](Cc5c[nH]c6ccccc56)C(=O)N[C@H](C(N)=O)CSCCC7=O)nn4)c3)nn1)C(=O)N1CCC[C@H]1C(=O)N[C@@H](Cc1ccc(O)cc1)C(=O)N2", "host": "rat", "dose": "2 mg/kg", "Vd": "1 L/kg"}
{"Compound": "Oc1c(-n2ccnn2)cnn1-c1cc(N2CCOCC2)ncn1", "host": "male rat", "dose": "5 mg/kg", "Vd": "0.62 L/kg"}
{"Compound": "CCNC(=O)c1nc(-c2ccc3[nH]c(-c4nc(C)no4)cc3c2)c(C)[nH]1", "host": "Sprague-Dawley rat", "dose": "1 mg/kg", "Vd": "1.3 L/kg"}
{"Compound": "C=CC(=O)Nc1cc(Nc2nccc(Nc3cc(Cl)c(F)cc3C(C)(C)O)n2)c(OC)cc1N1CC[C@@H](N(C)C)C1", "host": "Wistar rat", "dose": "3 mg/kg", "Vd": "13.6 L/kg"}
{"Compound": "CN1CCC(COc2cnc(-c3cccc(Cn4nc(-c5cccc(C#N)c5)ccc4=O)c3)nc2)CC1", "host": "male Sprague-Dawley rat", "dose": "1 mg/kg", "Vd": "19 L/kg"}
{"Compound": "COc1cc(F)ccc1-c1ncnc(Nc2cccc(C[S@](C)(=N)=O)c2)n1", "host": "male Wistar rat", "Vd": "1 L/kg"}
{"Compound": "Cc1nc(Nc2ncc(C(=O)Nc3c(C)cccc3Cl)s2)cc(N2CCN(CCO)CC2)n1", "host": "female Sprague-Dawley rat", "dose": "5 mg/kg", "Vd": "4.6 L"}
{"Compound": "CCCC[C@@H]1NC(=O)[C@H](Cc2ccc(O)cc2)NC(=O)[C@@H]2CCCN2C(=O)[C@H](CC(=O)O)NC(=O)[C@H](C)NC(=O)[C@H](Cc2ccccc2)NC(=O)[C@@H]2CSCCC(=O)N3CN(CN(C3)C(=O)CCSC[C@@H](C(=O)N[C@@H](C)C(N)=O)NC1=O)C(=O)CCSC[C@H](NC(C)=O)C(=O)N[C@@H](CC(C)(C)C)C(=O)N1CCC[C@H]1C(=O)N[C@@H](CCC(=O)O)C(=O)N[C@H](CCCCNC(=O)CCc1cn(CCOCCOCCOCCOCCOCCOCCOCCOCCOCCOCCNC(=O)CCOCCN(CCOCCC(=O)NCCOCCOCCOCCOCCOCCOCCOCCOCCOCCOCCn3cc(CCC(=O)NCCCC[C@H]4NC(=O)[C@H](CCC(=O)O)NC(=O)[C@@H]5CCCN5C(=O)[C@H](CC(C)(C)C)NC(=O)[C@@H](NC(C)=O)CSCCC(=O)N5CN6CN(C5)C(=O)CCSC[C@H](NC(=O)[C@H](Cc5ccc(O)cc5)NC(=O)[C@@H]5CCCN5C4=O)C(=O)N[C@@H](Cc4ccccc4)C(=O)N[C@@H](C)C(=O)N[C@@H](CC(=O)O)C(=O)N4CCC[C@H]4C(=O)N[C@@H](Cc4ccc(O)cc4)C(=O)N[C@@H](CCCC)C(=O)N[C@H](C(=O)N[C@@H](C)C(N)=O)CSCCC6=O)nn3)CCOCCC(=O)NCCOCCOCCOCCOCCOCCOCCOCCOCCOCCOCCn3cc(CCC(=O)N[C@H]4CSCCC(=O)N5CN6CN(C5)C(=O)CCSC[C@H](NC(=O)[C@@H](CC(=O)O)NC(=O)[C@H](Cc5cccc7ccccc57)NC(=O)[C@@H]5CCCN5C4=O)C(=O)N[C@@H](CCSC)C(=O)N[C@@H](CCCCNC(=N)N)C(=O)N[C@@H](CC(=O)O)C(=O)N[C@@H](Cc4c[nH]c5ccccc45)C(=O)N[C@@H](CO)C(=O)N[C@@H]([C@@H](C)O)C(=O)N4CCC[C@H]4C(=O)N4C[C@H](O)C[C@H]4C(=O)N[C@@H](Cc4c[nH]c5ccccc45)C(=O)N[C@H](C(N)=O)CSCCC6=O)nn3)nn1)C(=O)N1CCC[C@H]1C(=O)N[C@@H](Cc1ccc(O)cc1)C(=O)N2", "host": "rat", "dose": "2 mg/kg", "Vd": "0.44 L/kg"}
{"Compound": "CCc1cc(C(=O)NC)c2nccc(N3CCc4c(cc(Cn5ccnc5)cc4-c4cn(C)nc4C(F)(F)F)C3=O)c2c1", "host": "male Sprague-Dawley rat", "dose": "3 mg/kg", "Vd": "1 L/kg"}
{"Compound": "O=C(Nc1cc(F)c(F)c(F)c1)c1ccc(F)c(S(=O)(=O)NCc2cccc(B(O)O)c2)c1", "host": "male Sprague-Dawley rat", "dose": "2 mg/kg", "Vd": "11 L/kg"}
{"Compound": "CN1CCC(c2ccccc2CC(C)(C)Nc2nc(N3CCOCC3)nc(-n3c(C(F)F)nc4ccccc43)n2)CC1", "host": "rat", "dose": "5 mg/kg", "setting": "single dose", "Vd": "23.7 L/kg"}
{"Compound": "COc1ccc2c(Cc3ccccc3F)c3[n+](cc2c1OC)CCc1cc2c(cc1-3)OCO2.[Br-]", "host": "rat", "dose": "5 mg/kg", "Vd": "71.8 L/kg"}
{"Compound": "CCCCCCCCCCCCCCCc1ccc(CP(=O)(O)O)cc1", "host": "male Sprague-Dawley rat", "dose": "5.8 mg/kg", "Vd": "3.9 L/kg"}
